# Source: ChEMBL document CHEMBL3593210, “Pentamidine analogs as inhibitors of [(3)H]MK-801 and [(3)H]ifenprodil binding to rat brain NMDA receptors” (Bioorg Med Chem, 2015)
# Target: Glutamate NMDA receptor
# Experiment: Displacement of [3H]-MK-801 from rat cortical membranes NMDA receptor by beta counting analysis in absence of spermine
# Procedure, shortened: (§1)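 Membranes from rat frontoparietal cortex and hippocampus, prepared in 50 mM Tris acetate pH 7.0. 5 nM [3H]MK-801 was incubated with membranes (~1 mg wet tissue) for 3 h at 23 °C in 10 mM Tris acetate pH 7.0 with 10 µM glutamate and glycine, in triplicate, with or without 30 µM spermine. Compounds were tested at 3–4 concentrations. Nonspecific binding was set with 100 µM (S)-ketamine. Bound ligand was filtered and scintillation-counted. Spermine sensitivity = IC50 (with spermine)/IC50 (without).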
row,SMILES,IC50 [µM]
1,CCN(CCN(CC)c1ccc(C(=N)N)cc1)c1ccc(C(=N)N)cc1,1.14
2,N=C(NCCCO)c1ccc(N2CCCN(c3ccc(/C(N)=N/CCCO)cc3)CC2)cc1,41.2
3,NCCCCCCCCc1ccc(CCCCN)s1,0.52
4,N=C(N)c1ccc(-c2ccc(-c3ccc(C(=N)N)cc3)s2)cc1,6.68
5,N=C(N)c1ccc(-c2ccc(-c3ccc(-c4ccc(C(=N)N)cc4)nc3)cn2)cc1,26.8
6,N=C(N)c1ccc(OC(=O)c2ccc(C(=O)Oc3ccc(C(=N)N)cc3)cc2)cc1 [BIS(4-CARBAMIMIDOYLPHENYL)TEREPHTHALATE],10.8
7,N=C(N)c1ccc(C(=O)NCCCCCNC(=O)c2ccc(C(=N)N)cc2)cc1,688
8,N=C(NC1CCCC1)c1ccc(N2CCN(c3ccc(C(=N)NC4CCCC4)cc3)CC2)cc1,9.25
9,N=C(N)c1ccc(OCc2cccc(COc3ccc(C(=N)N)cc3)c2)cc1,0.79
10,N=C(N)c1ccc(NC(=O)c2cccc(C(=O)Nc3ccc(C(=N)N)cc3)c2)cc1,42.3
11,N=C(N)c1ccc(NC(=O)CCCCCC(=O)Nc2ccc(C(=N)N)cc2)cc1,> 1000
12,c1cc(N2CCCN(c3ccc(C4=NCCN4)cc3)CC2)ccc1C1=NCCN1,3.03
13,N=C(N)c1ccc(NC(=O)CCCCCCCCCCC(=O)Nc2ccc(C(=N)N)cc2)cc1,9.63
14,CC/N=C(\N)c1ccc(-c2ccc(-c3ccc(/C(N)=N/CC)cc3)o2)cc1,12.2
15,N=C(N)c1ccc(NC(=O)CCCCCCC(=O)Nc2ccc(C(=N)N)cc2)cc1,22.9
16,N=C(N)c1ccc(-c2ccc(-c3ccc(C(=N)N)cc3)o2)cc1 [FURAMIDINE],4.23
17,N=C(N)c1ccc(NC(=O)c2ccc(C(=O)Nc3ccc(C(=N)N)cc3)o2)cc1,152
18,C/N=C(\N)c1ccc(-c2ccc(-c3ccc(/C(N)=N/C)cc3)o2)cc1,6.97
19,CCCCNC(=N)c1ccc(N2CCCN(c3ccc(C(=N)NCCCC)cc3)CC2)cc1,9.94
20,N=C(N)c1ccc(C(=O)NCCCCCCNC(=O)c2ccc(C(=N)N)cc2)cc1,266
21,N=C(N)c1ccc(NC(=O)CCCCCCCCC(=O)Nc2ccc(C(=N)N)cc2)cc1,15.7
22,N=C(N)c1ccc(-c2ccc(-c3ccc(-c4ccc(C(=N)N)o4)s3)s2)o1,5.01
23,N=C(N)c1ccc(NCCCCNc2ccc(C(=N)N)cc2)cc1,4.55
24,CC(C)NC(=N)c1ccc(NC(=O)c2ccc(C(=O)Nc3ccc(C(=N)NC(C)C)cc3)o2)cc1,10.6
25,N=C(N)c1ccc(C(=O)Nc2cccc(NC(=O)c3ccc(C(=N)N)cc3)n2)cc1,125
26,N=C(N)c1ccc(NC(=O)c2ccc(C(=O)Nc3ccc(C(=N)N)cc3)cc2)cc1,53.9
27,N=C(NC1CC1)c1ccc(N2CCN(c3ccc(C(=N)NC4CC4)cc3)CC2)cc1,19.4
28,c1cc(N2CCCN(c3ccc(C4=NCCCN4)cc3)CC2)ccc1C1=NCCCN1,12.8
29,N=C(N)c1ccc(NC(=O)CCCCCCCC(=O)Nc2ccc(C(=N)N)cc2)cc1,26.5
30,N=C(N)c1ccc(-c2ccc(-c3ccc(C(=N)N)cc3)c(F)c2)cc1,9.9

# Target: Glutamate NMDA receptor
# Experiment: Displacement of [3H]-MK-801 from rat cortical membranes NMDA receptor by beta counting analysis in presence of 30 uM spermine
# Procedure, shortened: as §1
row,SMILES,IC50 [µM]
1,CCN(CCN(CC)c1ccc(C(=N)N)cc1)c1ccc(C(=N)N)cc1,13.8
2,N=C(NCCCO)c1ccc(N2CCCN(c3ccc(/C(N)=N/CCCO)cc3)CC2)cc1,427
3,NCCCCCCCCc1ccc(CCCCN)s1,6.1
4,NCCCCCCCCCCCCN,245
5,N=C(N)c1ccc(-c2ccc(-c3ccc(C(=N)N)cc3)s2)cc1,17.7
6,N=C(N)c1ccc(-c2ccc(-c3ccc(-c4ccc(C(=N)N)cc4)nc3)cn2)cc1,30
7,N=C(N)c1ccc(OC(=O)c2ccc(C(=O)Oc3ccc(C(=N)N)cc3)cc2)cc1 [BIS(4-CARBAMIMIDOYLPHENYL)TEREPHTHALATE],46.6
8,N=C(N)c1ccc(C(=O)NCCCCCNC(=O)c2ccc(C(=N)N)cc2)cc1,> 1000
9,N=C(NC1CCCC1)c1ccc(N2CCN(c3ccc(C(=N)NC4CCCC4)cc3)CC2)cc1,159
10,N=C(N)c1ccc(OCc2cccc(COc3ccc(C(=N)N)cc3)c2)cc1,6.7
11,N=C(N)c1ccc(NC(=O)c2cccc(C(=O)Nc3ccc(C(=N)N)cc3)c2)cc1,36.7
12,N=C(N)c1ccc(NC(=O)CCCCCC(=O)Nc2ccc(C(=N)N)cc2)cc1,> 1000
13,c1cc(N2CCCN(c3ccc(C4=NCCN4)cc3)CC2)ccc1C1=NCCN1,92.2
14,N=C(N)c1ccc(NC(=O)CCCCCCCCCCC(=O)Nc2ccc(C(=N)N)cc2)cc1,27.7
15,CC/N=C(\N)c1ccc(-c2ccc(-c3ccc(/C(N)=N/CC)cc3)o2)cc1,30.7
16,N=C(N)c1ccc(NC(=O)CCCCCCC(=O)Nc2ccc(C(=N)N)cc2)cc1,170

row,SMILES,IC50 [µM]
1,N=C(N)c1ccc(-c2ccc(-c3ccc(C(=N)N)cc3)o2)cc1 [FURAMIDINE],7.48
2,N=C(N)c1ccc(NC(=O)c2ccc(C(=O)Nc3ccc(C(=N)N)cc3)o2)cc1,153
3,C/N=C(\N)c1ccc(-c2ccc(-c3ccc(/C(N)=N/C)cc3)o2)cc1,24
4,CCCCNC(=N)c1ccc(N2CCCN(c3ccc(C(=N)NCCCC)cc3)CC2)cc1,103
5,N=C(N)c1ccc(C(=O)NCCCCCCNC(=O)c2ccc(C(=N)N)cc2)cc1,1210
6,N=C(N)c1ccc(NC(=O)CCCCCCCCC(=O)Nc2ccc(C(=N)N)cc2)cc1,62.6
7,N=C(N)c1ccc(-c2ccc(-c3ccc(-c4ccc(C(=N)N)o4)s3)s2)o1,11.7
8,N=C(N)c1ccc(NCCCCNc2ccc(C(=N)N)cc2)cc1,84.2
9,CC(C)NC(=N)c1ccc(NC(=O)c2ccc(C(=O)Nc3ccc(C(=N)NC(C)C)cc3)o2)cc1,174
10,N=C(N)c1ccc(C(=O)Nc2cccc(NC(=O)c3ccc(C(=N)N)cc3)n2)cc1,233
11,N=C(N)c1ccc(NC(=O)c2ccc(C(=O)Nc3ccc(C(=N)N)cc3)cc2)cc1,52.9
12,N=C(NC1CC1)c1ccc(N2CCN(c3ccc(C(=N)NC4CC4)cc3)CC2)cc1,466
13,c1cc(N2CCCN(c3ccc(C4=NCCCN4)cc3)CC2)ccc1C1=NCCCN1,143
14,N=C(N)c1ccc(NC(=O)CCCCCCCC(=O)Nc2ccc(C(=N)N)cc2)cc1,111
15,N=C(N)c1ccc(-c2ccc(-c3ccc(C(=N)N)cc3)c(F)c2)cc1,34.2

# Target: Glutamate NMDA receptor (Rattus norvegicus) (UniProt P35439+Q00959+Q00960+Q00961+Q62645+Q8VHN2+Q9R1M7)
# Experiment: Ratio of IC50 for displacement of [3H]-MK-801 from rat cortical membranes NMDA receptor in presence of 30 uM spermine to IC50 for displacement of [3H]-MK-801 from rat cortical membranes NMDA receptor in absence of 30 spermine
# Procedure, shortened: as §1
row,SMILES,Ratio IC50
1,CCN(CCN(CC)c1ccc(C(=N)N)cc1)c1ccc(C(=N)N)cc1,11.8
2,N=C(NCCCO)c1ccc(N2CCCN(c3ccc(/C(N)=N/CCCO)cc3)CC2)cc1,9.72
3,NCCCCCCCCc1ccc(CCCCN)s1,15.1
4,NCCCCCCCCCCCCN,32.9
5,N=C(N)c1ccc(-c2ccc(-c3ccc(C(=N)N)cc3)s2)cc1,2.61
6,N=C(N)c1ccc(-c2ccc(-c3ccc(-c4ccc(C(=N)N)cc4)nc3)cn2)cc1,1.24
7,N=C(N)c1ccc(OC(=O)c2ccc(C(=O)Oc3ccc(C(=N)N)cc3)cc2)cc1 [BIS(4-CARBAMIMIDOYLPHENYL)TEREPHTHALATE],3.98
8,N=C(NC1CCCC1)c1ccc(N2CCN(c3ccc(C(=N)NC4CCCC4)cc3)CC2)cc1,19.3
9,N=C(N)c1ccc(OCc2cccc(COc3ccc(C(=N)N)cc3)c2)cc1,9.04
10,N=C(N)c1ccc(NC(=O)c2cccc(C(=O)Nc3ccc(C(=N)N)cc3)c2)cc1,0.97
11,c1cc(N2CCCN(c3ccc(C4=NCCN4)cc3)CC2)ccc1C1=NCCN1,30.1
12,N=C(N)c1ccc(NC(=O)CCCCCCCCCCC(=O)Nc2ccc(C(=N)N)cc2)cc1,2.98
13,CC/N=C(\N)c1ccc(-c2ccc(-c3ccc(/C(N)=N/CC)cc3)o2)cc1,2.56
14,N=C(N)c1ccc(NC(=O)CCCCCCC(=O)Nc2ccc(C(=N)N)cc2)cc1,7.25
15,N=C(N)c1ccc(-c2ccc(-c3ccc(C(=N)N)cc3)o2)cc1 [FURAMIDINE],2.37
16,N=C(N)c1ccc(NC(=O)c2ccc(C(=O)Nc3ccc(C(=N)N)cc3)o2)cc1,1.01
17,C/N=C(\N)c1ccc(-c2ccc(-c3ccc(/C(N)=N/C)cc3)o2)cc1,3.47
18,CCCCNC(=N)c1ccc(N2CCCN(c3ccc(C(=N)NCCCC)cc3)CC2)cc1,11.2
19,N=C(N)c1ccc(C(=O)NCCCCCCNC(=O)c2ccc(C(=N)N)cc2)cc1,4.59
20,N=C(N)c1ccc(NC(=O)CCCCCCCCC(=O)Nc2ccc(C(=N)N)cc2)cc1,4.07
21,N=C(N)c1ccc(-c2ccc(-c3ccc(-c4ccc(C(=N)N)o4)s3)s2)o1,4.26
22,N=C(N)c1ccc(NCCCCNc2ccc(C(=N)N)cc2)cc1,17.2
23,CC(C)NC(=N)c1ccc(NC(=O)c2ccc(C(=O)Nc3ccc(C(=N)NC(C)C)cc3)o2)cc1,16.9
24,N=C(N)c1ccc(C(=O)Nc2cccc(NC(=O)c3ccc(C(=N)N)cc3)n2)cc1,1.85
25,N=C(N)c1ccc(NC(=O)c2ccc(C(=O)Nc3ccc(C(=N)N)cc3)cc2)cc1,0.96
26,N=C(NC1CC1)c1ccc(N2CCN(c3ccc(C(=N)NC4CC4)cc3)CC2)cc1,21.8
27,c1cc(N2CCCN(c3ccc(C4=NCCCN4)cc3)CC2)ccc1C1=NCCCN1,11.7
28,N=C(N)c1ccc(NC(=O)CCCCCCCC(=O)Nc2ccc(C(=N)N)cc2)cc1,4.25
29,N=C(N)c1ccc(-c2ccc(-c3ccc(C(=N)N)cc3)c(F)c2)cc1,4.63
30,N=C(N)NCCCCNC(=N)N,33.6

# Target: Glutamate NMDA receptor
# Experiment: Displacement of [3H]-ifenprodil from rat cortical membranes NMDA receptor by beta counting analysis in absence of spermine
row,SMILES,IC50 [µM]
1,CCN(CCN(CC)c1ccc(C(=N)N)cc1)c1ccc(C(=N)N)cc1,9.16
2,NCCCCCCCCc1ccc(CCCCN)s1,49.3
3,NCCCCCCCCCCCCN,960
4,N=C(N)c1ccc(OC(=O)c2ccc(C(=O)Oc3ccc(C(=N)N)cc3)cc2)cc1 [BIS(4-CARBAMIMIDOYLPHENYL)TEREPHTHALATE],27
5,N=C(N)c1ccc(OCc2cccc(COc3ccc(C(=N)N)cc3)c2)cc1,3.97
